Shown are actives, neighbours in structure and some others; about 2.3% of the full set was active somewhere.
DNMT1 inh: blocks human DNA methyltransferase DNMT1. DNMT1 molecular beacon, Hinp1I cleavage, fluorescence. AID 588458. inhibition (reported as % activation of signal), % at 10 µM. 360,000 tested, 0.83% active. P26358; in the data active = inhibition above about 50%
Rpn11 block: Rpn11 (human) deubiquitinase inhibition. O00487. human 26S proteasome, Ub4-pepOG fluorescence polarization; 20S core pre-blocked with epoxomicin. inhibition, % at 20 µM. 360,000 tested, 0.59% active. AID 588493;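 active = inhibition at 20 µM, scaled to each plate's controls, above about 33%, limit read from the data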
Target sequence (O00487 whole entry, looked up): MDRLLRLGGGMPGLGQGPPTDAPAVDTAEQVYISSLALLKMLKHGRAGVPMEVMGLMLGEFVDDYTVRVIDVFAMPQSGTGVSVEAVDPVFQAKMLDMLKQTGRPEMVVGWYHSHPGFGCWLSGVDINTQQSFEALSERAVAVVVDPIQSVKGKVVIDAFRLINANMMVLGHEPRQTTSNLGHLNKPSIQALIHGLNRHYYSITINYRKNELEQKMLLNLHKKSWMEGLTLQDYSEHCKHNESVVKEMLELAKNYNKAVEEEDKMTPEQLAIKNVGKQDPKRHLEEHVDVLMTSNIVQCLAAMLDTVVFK
SUMO1 PPI mod: modulators of human SUMO1-mediated protein-protein interactions; P63165; SUMO1 binding to a labelled peptide, TR-FRET, 1 h; inhibition, % at 20 µM; 360,000 tested, 0.33% active; in the data active = inhibition above about 37%
Target sequence (P63165 whole entry, looked up): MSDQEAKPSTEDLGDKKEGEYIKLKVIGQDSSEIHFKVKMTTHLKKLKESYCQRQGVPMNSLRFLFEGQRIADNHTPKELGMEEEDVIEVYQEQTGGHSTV
STEP block: inhibitors of human striatal-enriched phosphatase STEP; P54829; recombinant STEP, OMFP fluorogenic substrate, fluorescence; inhibition, % at 20 µM; 360,000 tested, 0.25% active;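 active = inhibition at 20 µM, scaled per plate between control wells, above about 37%, limit read from the data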;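 note: 0% = DMSO with enzyme and substrate and 100% = substrate only without enzyme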
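System: isolated STEP enzyme; schedule: 20 min enzyme reaction at room temperature, protected from light; medium: Bis-Tris buffer pH 6.0, 2.5 mM DTT, 0.005% Tween 20; signal: fluorescence, 480/540 nm; dosing: single compound dose of 20 µM, 1% DMSO final; also added: OMFP substrate, 25 µM final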
LMPTP block: LMPTP (human) inhibition; P24666; recombinant LMPTP-A, OMFP fluorogenic substrate, fluorescence intensity; inhibition, % at 20 µM; 360,000 tested, 0.22% active; AID 651560;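 active = compounds that cut the enzyme signal by at least half of the control window in the single-dose screen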;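 note: plate controls were DMSO wells with enzyme plus substrate for no effect and substrate without enzyme for full effect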
Target sequence (P24666 whole entry, looked up): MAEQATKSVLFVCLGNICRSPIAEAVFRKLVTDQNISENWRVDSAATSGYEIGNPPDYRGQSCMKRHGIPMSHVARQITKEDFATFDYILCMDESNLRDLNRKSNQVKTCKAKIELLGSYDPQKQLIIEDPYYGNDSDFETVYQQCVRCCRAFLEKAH
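Test system – LMPTP-A phosphatase enzyme · Quantity – 0.625 nM LMPTP-A final · Reagent – OMFP substrate, 400 µM final · Dosing – one test concentration per compound, 20 µM, with 3% DMSO overall · Timing – 50 min enzyme reaction at room temperature, protected from light · Detection – fluorescence intensity · Controls – substrate-only low control, DMSO enzyme-plus-substrate high control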
Scp1 inh: Scp-1 (human) phosphatase inhibition; inhibition, % at 20 µM; Q9GZU7; Recombinant Scp1, phosphopeptide, malachite green phosphate absorbance; 340,000 tested, 0.88% active; AID 493091;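 active = inhibition above about 50% at 20 µM, limit read from the data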;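 note: plate controls were DMSO wells with enzyme for no effect and wells lacking enzyme for full effect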
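Test system: SCP-1 phosphatase catalytic domain, residues 76-261 | Compound dosing: One concentration, 20 µM, with 1.0% DMSO | Schedule: 45 min room-temperature reaction, 5 min colour, 30 min stabiliser | Detection: Absorbance at 630 nm | Read-out basis: % inhibition of SCP-1 phosphate liberation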
Scp-1 conf: confirmation of human Scp-1 phosphatase inhibitors. shares compounds with Scp1 inh. recombinant SCP-1 catalytic domain, phosphate release, malachite green absorbance. inhibition, % at 20 µM. 2,500 tested, 61% active. AID 540281;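 note: plate controls were DMSO with enzyme for no effect and buffer wells lacking enzyme for full effect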
MG interference: colorimetric interference in Scp-1 counter-screen | apparent inhibition (interference), % at 20 µM | Colorimetric interference counterscreen, malachite green absorbance 630 nm | shares compounds with Scp1 inh | 2,500 tested, under 10 active;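 note: compounds added after enzyme reaction finished so only phosphate colour detection is probed; plate controls were DMSO wells with completed Scp-1 reaction for no effect and substrate wells lacking enzyme for full effect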
Scp-1 Tm shift: Scp-1 (human) binding by thermal shift; shares compounds with Scp1 inh; AID 540329; thermal shift relative to vanadate control, % at 40 µM; Recombinant SCP1, Sypro Orange thermal shift Tm; 1,500 tested, 25% active;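 active = substances whose mean melting-temperature shift, as a percentage of the reference inhibitor's shift, reaches about 5.3%, limit read from the data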;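 note: 0% = Tm of DMSO wells and 100% = Tm with sodium orthovanadate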
DNMT1 confirm: DNMT1 inhibition confirmation, single concentration. shares compounds with DNMT1 inh. DNMT1 molecular beacon HinP1I cleavage, fluorescence. inhibition, % at 10 µM. 2,300 tested, 8% active;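 active = average inhibition of at least 30% in the single-concentration confirmation test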
Beacon interf: shows spectral interference in the DNMT1 beacon assay; 2,300 tested, 1% active; AID 602387; DNMT1 molecular beacon spectral interference counterscreen, fluorescence 485/520; shares compounds with DNMT1 inh; activation (fluorescence interference), % at 10 µM;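 active = activation of at least 30% at 10 µM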;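 note: DNMT1 catalytic domain with a HinP1I cleavage step and a FAM/dabcyl DNA beacon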
* marks the source's active call; other numbers are inactive results; nt = not tested or not shown.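 Rule for the calls, unless noted: active = inhibition of at least 30% at 20 µM; inactive = the rest.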

SMILES	DNMT1 inh	Rpn11 block	SUMO1 PPI mod	STEP block	LMPTP block	Scp1 inh	Scp-1 conf	MG interference	Scp-1 Tm shift	DNMT1 confirm	Beacon interf
Cc1cccc(C(=O)N[C@H](C(=O)OCc2cc(=O)n3c(n2)sc2ccccc23)C(C)C)c1	98*	15	8	9	23	72*	50*	-22	2	3	1
O=C(NNC(=O)c1cc2cc3ccccc3nc2s1)c1cccc(C(F)(F)F)c1	51*	-2	0	29	28	75*	71*	-14	-16	1	4
CC(C)C(=O)Nc1ccc(NC(=S)NC(=O)c2cc3ccccc3o2)cc1	8	-3	-5	-3	-1	0	nt	nt	nt	nt	nt
O=C(O)C1CC(=O)N(c2ccc3c(c2)OCCO3)C1 (configuration not stated)	63*	4	6	18	2	75*	55*	-11	-14	4	8
O=C(Cn1c(=O)n(Cc2ccco2)c(=O)c2c3c(sc21)CCCCC3)Nc1ccccc1	93*	-7	14	5	21	74*	44*	-29	7.9*	13	2
NC(=S)N/N=C/c1coc2ccc(Br)cc2c1=O	-5	nt	-3	2	16	-1	nt	nt	nt	nt	nt
COc1cccc(C2C(C#N)=C(N)Oc3cc(C)n(Cc4ccco4)c(=O)c32)c1 (configuration not stated)	42	34	19	2	0	-15	nt	nt	nt	nt	nt
COc1ccc(NC(=O)C/C(C)=N/NC(=O)c2ccccn2)c(OC)c1	1	1	2	-3	-3	-7	nt	nt	nt	nt	nt
C=C(C)C(=O)Nc1cccc(C2=NOC3(C2)C[C@H](C(N)=O)N(C(=O)c2ccccc2)C3)c1 (some centres not stated)	91*	-4	36	0	1	88*	65*	1	4	14	1
O=C(CC1SCCNC1=O)Nc1cccc([N+](=O)[O-])c1 (configuration not stated)	2	0	-13	0	0	-5	nt	nt	nt	nt	nt
Cc1cc(C)c2c(N)c(C(=O)c3ccc(Cl)c(Cl)c3)sc2n1	0	37	-5	19	62*	80*	10	-8	nt	nt	nt
O=C(Cn1c(=O)n(Cc2ccco2)c(=O)c2c3c(sc21)CCCCC3)c1ccccc1	72*	-6	7	6	7	56*	3	-16	nt	2	2
COC(=O)c1ccccc1NC(=O)c1noc2c1CCC2	99*	-15	2	13	8	70*	65*	-15	4	3	4
CCC(=O)Nc1nc2c(OC)ccc(OC)c2s1	-1	5	3	1	1	-5	nt	nt	nt	nt	nt
O=C1COc2ccc(C(=O)COC(=O)/C=C/c3ccco3)cc2N1	57*	-11	-13	8	16	59*	57*	-10	-14	5	3
COCCn1c(SCc2cccc(F)c2)nc2cc(C(=O)OC)ccc2c1=O	-4	-7	5	0	3	-16	nt	nt	nt	nt	nt
CCOc1ccccc1NC(=O)Nc1cccc(S(N)(=O)=O)c1	-4	-2	-3	0	0	-11	nt	nt	nt	nt	nt
COc1ccc(CNCC(O)COCc2cccs2)cc1 (configuration not stated)	3	3	-1	2	-2	-2	nt	nt	nt	nt	nt
CS(=O)(=O)N1CCC(Oc2ccccc2C(=O)N2CCNC(=O)C2)CC1	5	-2	0	0	-1	-4	nt	nt	nt	nt	nt
CC(=O)Nc1cc(=O)c2cccnc2[nH]1	63*	-51	31	10	64*	82*	61*	-5	2	16	7
CC1(C)CC(C(CC(=O)N2CCCC2)Cc2ccccc2)CCO1 (configuration not stated)	0	-6	-4	-2	2	-11	nt	nt	nt	nt	nt
CC1(C(=O)NS(=O)(=O)C2CC2)CCCN(C(=O)/C=C/c2ccccc2)C1 (configuration not stated)	1	-3	2	-4	-2	nt	nt	nt	nt	nt	nt
COc1ccc(N=NC2=C(O)CC(C)(C)CC2=O)cc1	4	17	-31	0	1	-2	nt	nt	nt	nt	nt
CCN1CCN(c2nc3c(c(=O)[nH]c(=O)n3C)n2CCSc2nc3ccccc3s2)CC1	1	2	-2	-1	-1	-5	nt	nt	nt	nt	nt
COc1ccc(CNC(=O)COC(=O)c2ccc(S(=O)(=O)NCc3ccco3)cc2)cc1	51*	-3	2	6	2	55*	61*	-12	-1	0	1
CC(=O)c1c(C)oc(C)c1CSCc1ccc(C(=O)O)o1	78*	-20	8	11	19	65*	56*	-15	-2	6	3
CS(=O)(=O)Nc1ccc(C(=O)NC2CCCCC2)cc1	1	-9	4	-1	-1	-5	nt	nt	nt	nt	nt
O=C(OCc1cc(=O)n2c(n1)sc1ccccc12)c1ccc(O)cc1	56*	-13	9	3	2	64*	53*	-21	-9	1	2

Assay outcomes (PubChem BioAssay)
